# MT1-MMP act inh: MT1-MMP (human) activation inhibition. actives 0.061% (n = 360,000). GFP/RFP ratio change, % at 20 µM. P50281. HT1080 RFP-PRO-GFP cells, GFP/RFP ratio fluorescence, overnight; percent of plate control window, DMSO zero;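 active means GFP/RFP ratio change of at least 30% with cell ATP level not reduced by more than half and red fluorescence within 50% of control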
#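 Assay system – RFP-PRO-GFP reporter HT1080 cells · Compound dosing – single dose of 20 µM compound, 1% DMSO final · Incubation – overnight compound exposure at 37 °C · Measure – GFP/RFP fluorescence ratio · Benchmarks – DMSO wells and RFP-L50D-GFP cells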
# ADAM17 inh: inhibits human ADAM17 | P78536 | recombinant ADAM17, EDANS/DABCYL FRET peptide cleavage | inhibition, % at 6.95 µM | actives 0.83% (n = 370,000) | AID 720648;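 active means inhibition above the mean of compounds lying between control limits plus 3 SD, set per campaign, cut at about 8.5% in these data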;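 further: 0% = DMSO-only wells as the low control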
# NR3A LBD binder: modulators (binders) of human NR3A ligand-binding domain | AID 1259313 | Tm shift relative to glycine control, % at 25 µM | actives 2.5% (n = 340,000) | NR3A LBD differential scanning fluorimetry, Tm shift; 0% = protein alone, 100% = glycine-bound protein;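 active means melting temperature shift of at least 10% of the positive control shift, at one fixed dose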
# ADAM10 inh: ADAM10 inhibition, QFRET primary screen | recombinant ADAM10, EDANS/DABCYL FRET peptide cleavage, 3 h | inhibition, % at 7 µM | O14672 | actives 0.62% (n = 370,000);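 active means inhibition above a per-campaign cutoff equal to the mean of compounds falling between control-based bounds plus 3 SD, cut at about 20% in these data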;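 further: 0% = DMSO wells while the 100% control is not disclosed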
# Target sequence (O14672 214-748 limits assumed): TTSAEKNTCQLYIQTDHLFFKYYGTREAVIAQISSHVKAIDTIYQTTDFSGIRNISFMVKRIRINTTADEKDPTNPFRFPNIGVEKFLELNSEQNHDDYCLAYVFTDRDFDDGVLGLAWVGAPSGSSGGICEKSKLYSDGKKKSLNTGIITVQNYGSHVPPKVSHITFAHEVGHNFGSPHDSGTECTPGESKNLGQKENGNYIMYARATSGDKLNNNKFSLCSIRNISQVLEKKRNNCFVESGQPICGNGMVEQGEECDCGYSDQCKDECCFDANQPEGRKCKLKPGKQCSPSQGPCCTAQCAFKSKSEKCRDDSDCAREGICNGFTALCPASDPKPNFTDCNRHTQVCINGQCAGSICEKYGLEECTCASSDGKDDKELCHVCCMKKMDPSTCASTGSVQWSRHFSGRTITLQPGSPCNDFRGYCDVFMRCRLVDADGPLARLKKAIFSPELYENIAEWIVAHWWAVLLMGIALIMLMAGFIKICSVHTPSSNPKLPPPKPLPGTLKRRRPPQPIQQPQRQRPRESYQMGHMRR
# MPTP block: inhibitors of mitochondrial permeability transition pore | isolated mouse mitochondria, Ca2+ swelling absorbance, 30 min | inhibition, % at 10 µM | actives 1.4% (n = 360,000) | AID 602449;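 active means inhibition of 50% or more, scaled per plate between neutral and stimulator controls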;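 further: 0% = DMSO wells given calcium and 100% = 1 mM EGTA wells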
# SKN-1 block: inhibitors of C. elegans SKN-1 | C. elegans VP596 Pgst-4::GFP/RFP ratio, acrylamide-induced, 24 h | inhibition, % at 21.8 µM | actives 0.49% (n = 360,000) | AID 624304;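 active means interference check ratio from 0.5 to 1.5 plus GFP to RFP signal ratio inhibition reaching or exceeding a fixed threshold, cut at about 30% in these data, passing the limit was not always enough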
# Starred values were filed as active, the others as inactive; . = no result given. A selection: hits, their analogues and other compounds. The true share with any hit is near 4.7%.
SMILES,MT1-MMP act inh,ADAM17 inh,NR3A LBD binder,ADAM10 inh,MPTP block,SKN-1 block
COCCN(C(=S)Nc1ccccc1C)C(C)c1cccnc1 (centres undefined),0.4,0.7,-1.1,4.3,1.6,9.3
Oc1ccc2c(c1)c1ccccc1c1ncccc21,6.6,3.7,30.8*,3.6,3.0,9.2
Cc1cccc(-n2nc3c(c2NC(=O)C2CC2)CS(=O)(=O)C3)c1C,-0.4,-2.7,0.9,-1.1,0.8,35.2*
CCN(CC)c1ccc(C=C2C(=O)OC3(CCCC3)OC2=O)cc1,-0.8,3.6,23.2*,-3.2,0.2,27.0
Cc1nc2c(c(N3CCOCC3)n1)OCC(=O)N2,-10.4,-2.3,0.3,2.1,-0.6,3.0
CC(/C=C1\SC(=S)N(NC(=O)c2cccc(O)c2)C1=O)=C\c1ccccc1,7.3,8.6,22.1*,17.7,12.5,14.9
O=C(O)Cc1ccc(NC(=O)c2ccc3c(c2)C(=O)N(CC2CCCO2)C3=O)cc1 (centres undefined),-0.4,-0.8,11.1*,-1.3,-1.3,-23.1
O=C1N/C(=N\S(=O)(=O)c2ccccc2)S/C1=C\c1cc([N+](=O)[O-])ccc1O,-66.3,1.1,14.0*,15.7,-0.4,6.1
CC(C)CCNC(=O)c1cn(C)c2ccc(S(=O)(=O)N3CCCC3)cc2c1=O,4.8,-0.9,0.7,-1.1,1.1,17.6
O=C(CN1CCOCC1)N/N=C/c1c(O)ccc2ccccc12,-2.9,-2.2,1.4,-3.8,0.3,-2.5
COc1ccc(S(N)(=O)=O)cc1C(=O)OCC(=O)NC(C)(C#N)C1CC1 (centres undefined),-1.1,1.5,0.5,-3.7,-1.7,-6.5
Cc1ccc(NC(=O)Cn2nnc(C(=O)NCc3ccco3)c2N)cc1,1.2,1.6,-0.3,5.2,1.2,-5.7
COc1cccc(NC(=O)CN2C(=O)C3(OCCCO3)c3ccccc32)c1,-0.5,.,11.1*,.,-0.8,11.0
CCCCN1CC[C@H]2C=CC[C@@H](C(=O)NCc3ccc(OC)cc3)[C@H]2C1=O,0.0,-0.3,-1.2,2.1,-0.7,4.0
Nc1cc(Cl)nc(N/N=C/c2c(O)ccc3ccccc23)n1,-4.7,-0.3,27.7*,-11.1,-1.3,1.7
Cc1ccc(-c2noc(CCC(=O)Nc3ccc(C)cn3)n2)cc1,-1.3,1.7,11.4*,5.0,3.1,-17.5
CCCc1ccc(C(C)NC(=S)NC2CCCCC2)cc1 (centres undefined),-2.5,2.0,-2.5,5.9,38.3,7.0
C#CCN1C(=O)S/C(=C/c2cc(C)n(CC)c2C)C1=O,0.8,2.2,33.1*,2.5,1.2,-0.6
COc1ccc(CNC(=O)C2CCC(CNS(=O)(=O)c3ccc(C)cc3)CC2)cc1 (centres undefined),4.0,4.5,5.2,1.8,0.3,-2.3
Cc1ccc(N2C(=O)C3C4C=CC(CNC(=S)Nc5ccc(Cl)cc5)(O4)C3C2=O)cc1 (centres undefined),2.1,0.9,11.7*,14.1,2.9,6.1
Cc1cccc(-c2nnc(-c3ccccc3)o2)c1,2.0,-2.6,-1.8,-3.1,-1.4,30.0
COc1ccc(CCN2CC(C(=O)N(C)Cc3ccccn3)CCC2=O)cc1 (centres undefined),0.3,-3.5,.,-4.4,0.2,-4.4
Cn1c(N2CCOCC2)c(/C=N/O)c2ccccc21,0.2,-1.7,-0.7,-9.2,-1.1,7.9
O=C(COc1ccc(/C=N/NC(=O)c2ccncc2)cc1)Nc1cccc([N+](=O)[O-])c1,1.3,0.1,16.5*,6.4,0.0,3.4
Nc1cc(=O)[nH]c(SCC(=O)Nc2ccc(F)c(Cl)c2)n1,1.1,-5.5,-2.7,-5.8,4.5,4.6
CCCn1c(=O)c2ccccc2n2c(SCCOc3ccc(OC)cc3)nnc12,-8.7,-3.5,10.6*,-2.6,1.6,8.1
C[C@H]1[C@@H](c2ccccc2)Oc2ccc(Cl)cc2S(=O)(=O)N1Cc1ccc(F)cc1F,-2.8,2.5,15.4*,-1.1,-2.3,10.5
O=C(NCCc1cccc(Cl)c1)c1cc2ccccc2oc1=O,0.3,.,-0.1,.,1.0,-5.1
Fc1ccc(-n2nnc(-c3ccccc3Cl)n2)cc1,1.7,-0.5,0.0,9.2,0.5,13.7
